This is a sample that favours compounds with a hit; in the whole collection about 2.9% have one here.
SIRT5 inh = sirtuin-5 (human) deacylase inhibition | Q9NXA8 | Purified SirT5, succinyl-peptide AMC, trypsin-coupled fluorescence | inhibition, % at 15 µM | 1.1% of 330,000 active | AID 652115; in the data active = inhibition above about 15%; inconclusive = no clear call, values can overlap the other calls
Target sequence (Q9NXA8 whole entry, looked up): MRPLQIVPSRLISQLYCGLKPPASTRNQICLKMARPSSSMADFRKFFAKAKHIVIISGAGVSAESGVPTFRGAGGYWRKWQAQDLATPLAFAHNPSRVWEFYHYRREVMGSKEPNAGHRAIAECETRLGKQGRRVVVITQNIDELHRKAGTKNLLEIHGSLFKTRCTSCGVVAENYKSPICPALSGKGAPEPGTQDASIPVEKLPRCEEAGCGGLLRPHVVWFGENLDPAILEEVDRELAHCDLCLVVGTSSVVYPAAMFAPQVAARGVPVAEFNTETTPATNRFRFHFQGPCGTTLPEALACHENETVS
E-sel inducer = induces E-selectin expression in human endothelial cells | 0.37% of 260,000 active | activation, % at 7.58 µM | HUVEC E-selectin immunofluorescence imaging; normalized: neutral wells 0, TNF-alpha wells 100 | P16581;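 active = mean E-selectin-positive cell signal at least 10% of the positive control, reached in at least 60% of replicates, without over 20% cell loss; inconclusive = no rule given, readout overlaps actives, possibly toxicity-flagged; inactive = the rest, including those meeting only one limit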
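Test system: HUVEC; input: 3,000 HUVEC/well; measured by: immunofluorescence imaging; read-out: % PE-positive cells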
DENV2 CPE = inhibitors of DENV2 cytopathic effect; DENV2-infected cells, cytopathic effect rescue, plate reader; CPE inhibition, % at 9.99 µM; 1.7% of 350,000 active; AID 651640; in the data active = CPE inhibition above about 20%, passing the limit was not always enough; inconclusive = no clear call, values can overlap the other calls; tested in BHK-21 cells
Large screens that a line does not name were inactive; ! = a repeat was not active.

COCC(=O)Nc1ccc2c(c1)OC[C@H](C)N(Cc1cc(F)ccc1F)C[C@H](C)[C@@H](OC)CN(C)C2=O	none
O=[N+]([O-])c1ccc(-c2nc(Nc3ccc(O)cc3)c3ccccc3n2)cc1	none
Cc1cc(C)cc(N(CC(=O)NCc2ccco2)S(=O)(=O)c2c(C)noc2C)c1	DENV2 CPE 41.0 (no result: SIRT5 inh, E-sel inducer)
C[C@H](CO)N1C[C@H](C)[C@H](CN(C)S(=O)(=O)c2ccc3c(c2)OCCCO3)OCc2cnnn2CCCC1=O	DENV2 CPE inconclusive
C[C@@H]1CN([C@@H](C)CO)C(=O)c2cc(NC(=O)Cn3cnnn3)ccc2O[C@H]1CN(C)Cc1ccc2c(c1)OCO2	none (no result: SIRT5 inh, DENV2 CPE)
C[C@@H]1CCCCO[C@@H](CN(C)C(=O)Nc2ccccc2)[C@H](C)CN([C@H](C)CO)C(=O)c2cc(NS(C)(=O)=O)ccc2O1	DENV2 CPE inconclusive
CO[C@@H]1CN(C)C(=O)c2ccc(NC(=O)Nc3ccc(F)cc3)cc2OC[C@@H](C)N(C(=O)c2ccc(F)cc2)C[C@H]1C	E-sel inducer 44
Cc1ccc2nc(-c3ccccc3)c(Cc3ccsc3)n2c1	none (no result: SIRT5 inh)
C[C@H](CO)N1C[C@H](C)[C@H](CN(C)C(=O)Nc2ccccc2)Oc2ccc(N(C)C)cc2CC1=O	DENV2 CPE 44.7 (no result: E-sel inducer)
COc1ccc(CN(C)C[C@@H]2OCCCC[C@@H](C)Oc3ccc(NS(=O)(=O)c4ccc(Cl)cc4)cc3C(=O)N([C@H](C)CO)C[C@H]2C)cc1	DENV2 CPE 70.4 (no result: E-sel inducer)
COc1ccc(CN(C)C[C@@H]2OCCCC[C@@H](C)Oc3ccc(NS(=O)(=O)c4ccc(Cl)cc4)cc3C(=O)N([C@@H](C)CO)C[C@@H]2C)cc1	none (no result: E-sel inducer)
Cc1ccc(S(=O)(=O)N(C)C[C@@H]2Oc3c(NS(=O)(=O)c4ccc(Cl)cc4)cccc3C(=O)N([C@@H](C)CO)C[C@H]2C)cc1	E-sel inducer 49
C=CCc1cc(OC)ccc1OCCN1CC(C)OC(C)C1 (stereo not drawn)	SIRT5 inh 101.6 (no result: E-sel inducer)
CCCNC(=O)C[C@@H]1CC[C@@H]2[C@H](COC[C@@H](O)CN2C(=O)Nc2ccccc2OC)O1	none
COc1ccc(C(=O)Nc2nnc(CC(=O)N/N=C/c3ccc(O)cc3O)s2)cc1	SIRT5 inh 16.8
CCOC(=O)c1sc(NC(=O)CSc2nccn2C)nc1C	SIRT5 inh 16
Cc1cccc(C)c1OCC(=O)Nc1cccc(C(=O)O)c1	none
COc1ccccc1OCC(=O)Nc1ccncc1	none
C[C@@H]1CN([C@@H](C)CO)C(=O)Cc2cc(NC(=O)CCCN(C)C)ccc2O[C@H]1CN(C)Cc1ccc(-c2ccccc2)cc1	none (no result: E-sel inducer)
O=C1C2CCCN2C(=S)N1Cc1ccccc1 (stereo not drawn)	none
Cc1ccc([C@H]2C[C@H](O)[C@@H](n3cc(-c4ccc(F)cc4)nn3)CN2C(=O)c2cccs2)cc1	none (no result: E-sel inducer)
CO[C@@H]1CN(C)C(=O)c2ccc(NS(C)(=O)=O)cc2OC[C@H](C)N(Cc2nccs2)C[C@H]1C	DENV2 CPE inconclusive
COc1ccc(COC(=O)C2=C(C)NC(=O)NC2c2ccc(F)cc2)cc1 (stereo not drawn)	DENV2 CPE 61 (no result: E-sel inducer)
Cn1c(=O)n(C)c2cc(NS(=O)(=O)c3ccc(Br)s3)ccc21	none (no result: DENV2 CPE)
O=C(CSc1ccc(-c2ccccc2)nn1)N1CCCCC1	none
CNC(=O)C[C@H]1CC[C@@H]2[C@@H](COc3ccc(NC(=O)c4cccc(F)c4)cc3C(=O)N2C)O1	none
O=C(Nc1nccs1)c1cc2cc(Cl)ccc2oc1=O	SIRT5 inh 20.6 (no result: E-sel inducer)
CN1CCN(C(=O)C[C@H]2CC[C@H]3[C@@H](COC[C@@H](O)CN3Cc3cccc(Cl)c3)O2)CC1	none
C[C@@H]1CCCCO[C@@H](CN(C)C(=O)CCCN(C)C)[C@H](C)CN([C@H](C)CO)C(=O)c2cc(NC(=O)Cc3ccccc3)ccc2O1	none (no result: E-sel inducer)
COc1ccc(C2CCCN2C(=O)Nc2ccc(C)c(C)c2)cc1OC (stereo not drawn)	SIRT5 inh 16
Cc1ccc(NS(=O)(=O)c2ccc(C)c(C(=O)N3CCOCC3)c2)cc1	none
CN(C)N=Nc1ccc(S(=O)(=O)NC(Cc2ccccc2)C(=O)O)cc1 (stereo not drawn)	none
Cc1ccccc1NS(=O)(=O)c1ccc(C(=O)NCC2CCCO2)cc1 (stereo not drawn)	SIRT5 inh 19
COc1ccc(CN(C)C[C@@H]2Oc3ccc(NC(=O)CCCCCC(=O)Nc4ccccc4N)cc3CC(=O)N([C@@H](C)CO)C[C@@H]2C)cc1	none
N#C[C@H]1[C@@H](c2ccccc2-c2ccccc2)[C@@H](CO)N1C(=O)NC1CCCCC1	none
C[C@H]1CN([C@@H](C)CO)C(=O)Cc2cc(NC(=O)CCCCCC(=O)Nc3ccccc3N)ccc2O[C@@H]1CN(C)S(=O)(=O)c1ccccc1	DENV2 CPE 78.8
CN(C)S(=O)(=O)c1ccc(C(=O)OCC(=O)NCc2ccco2)cc1	none (no result: E-sel inducer)
COc1ccc(CN(C)C[C@@H]2Oc3ccc(NS(C)(=O)=O)cc3C(=O)N([C@H](C)CO)C[C@H]2C)cc1	DENV2 CPE 24.7
C[C@H](CO)N1C[C@H](C)[C@H](CN(C)C(=O)NC2CCCC2)Oc2ncc(-c3ccccc3)cc2C1=O	none
CCCOc1nc2c(c(=O)n(C)c(=O)n2C)n1C	none
O=C(C1CC1)N1CC(=O)N2[C@H](CO)[C@@H](c3ccc(C#CCc4ccccc4)cc3)[C@H]2C1	none
C=C[C@@H](OC)[C@H](OC(=O)Nc1ccc(SC)cc1)c1ccc(OCCO)cc1	DENV2 CPE 20.8 (no result: E-sel inducer)
COC(=O)C1=C(C)N(C)C(=NCc2ccc(OC)cc2)NC1c1ccc(C(F)(F)F)cc1 (stereo not drawn)	none (no result: SIRT5 inh)
C[C@@H]1CN([C@H](C)CO)C(=O)c2cc(NC(=O)Nc3cccc4ccccc34)ccc2O[C@@H](C)CCCCO[C@@H]1CN(C)CC1CCCCC1	DENV2 CPE 45.2
CC(=O)N(C)C[C@@H]1Oc2ncc(C#CC(C)(C)O)cc2C(=O)N([C@@H](C)CO)C[C@H]1C	DENV2 CPE 20.1
C[C@@H](NC(=O)C[C@@H]1CC[C@H]2[C@@H](COC[C@@H](O)CN2C(=O)Nc2cc(Cl)cc(Cl)c2)O1)c1ccccc1	none
O=C(NCC(c1ccco1)N1CCCCC1)c1cnc(Cl)c(Cl)c1 (stereo not drawn)	none (no result: E-sel inducer)
O=C(O)CSc1nc2ccccc2n1Cc1ccccc1	none
CCOC(=O)CC1=NN(c2ccccc2)C(=O)C1	none (no result: E-sel inducer)
CN(C)/C=C/C(=O)c1ccc([N+](=O)[O-])c(CS(=O)(=O)c2ccccc2)c1	none
CCn1c(C)nc2cc(C(=O)NNS(=O)(=O)c3cc(Br)ccc3Br)ccc21	none
O=C(O)c1ccc(NC(=O)c2cccc(C(=O)Nc3ccc(C(=O)O)cc3)c2)cc1	SIRT5 inh 33 (no result: E-sel inducer)
